# Screens as filed in PubChem BioAssay.
# CXCR6 block – CXCR6 receptor inhibitors, primary screen, cell-based, beta-arrestin, luminescence, CHO-K1 PathHunter, 1536-well; AID 602244, 2012; actives 0.36% (n = 360,000); C-X-C chemokine receptor type 6 (Homo sapiens), O00574; inhibition, % at 20 µM; in the data active = inhibition above about 34%, passing the limit was not always enough;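 note: antagonist mode with CXCL16 agonist at 10 nM final; 0% = 10 nM CXCL16 with DMSO and 100% = unstimulated wells without agonist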
# APJ ag – agonists of human apelin receptor APJ, primary screen, CHO-K1 cells, PathHunter beta-arrestin, luminescence | P35414 | 0% DMSO wells, 100% apelin | activation, % at 20 µM | actives 0.11% (n = 330,000) | AID 2520, 2010;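 active = activation more than six SD over the plate average, tested at 20 µM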;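 note: 0% = DMSO alone and 100% = apelin-13 at 10 nM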
# Target sequence (P35414 whole entry, looked up): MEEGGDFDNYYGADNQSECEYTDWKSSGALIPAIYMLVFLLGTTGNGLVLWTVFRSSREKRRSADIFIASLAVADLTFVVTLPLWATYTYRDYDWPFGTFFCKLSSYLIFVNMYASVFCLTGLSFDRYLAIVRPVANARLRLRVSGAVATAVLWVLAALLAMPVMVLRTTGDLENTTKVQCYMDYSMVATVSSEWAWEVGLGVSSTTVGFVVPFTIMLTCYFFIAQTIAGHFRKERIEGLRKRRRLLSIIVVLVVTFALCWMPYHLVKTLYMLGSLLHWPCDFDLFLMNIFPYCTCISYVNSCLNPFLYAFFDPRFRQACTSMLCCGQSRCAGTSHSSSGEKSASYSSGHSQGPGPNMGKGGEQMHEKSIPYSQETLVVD
#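 Material: CHO-K1 APJ beta-arrestin complementation cell line; Input: cell density 1000 per well; Incubation: compound stimulation 90 min at 25 °C, detection 60 min; Signal: luminescence from split beta-galactosidase complementation, Galacton Star/Emerald II substrate; Controls: DMSO-only wells as negative, 10 nM Apelin-13 as positive control.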
# CCR6 antag – CCR6 receptor antagonists, primary screen, cell-based, CHO-K1, luminescence, beta-arrestin, uHTS; AID 493098, 2011; inhibition, % at 20 µM; actives 0.49% (n = 340,000); C-C chemokine receptor type 6 (Homo sapiens), P51684; CHO-K1 CCR6 PathHunter beta-arrestin, CCL20-stimulated;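 active = compounds whose inhibition of the agonist-driven luminescence signal at 20 µM reaches about 50%, limit read from the data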;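 note: cells stimulated with CCL20 at 14 nM final; plate controls were DMSO with CCL20 for no effect and DMSO without agonist for full effect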
# EBI2 antag – EBI2 receptor antagonists, beta-arrestin recruitment, primary screen, cell-based, luminescence, 7a,25-OHC stimulation, uHTS. G-protein coupled receptor 183 (Homo sapiens), P32249. 7a,25-OHC stimulated. inhibition, % at 5 µM. actives 0.81% (n = 360,000). AID 651636, 2012; in the data active = inhibition above about 38%;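 note: enzyme fragment complementation signal reports receptor beta-arrestin coupling in cells; 0% = agonist plus DMSO wells and 100% = wells without agonist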
# APJ antagonist – antagonists of human apelin receptor APJ, primary screen, CHO-K1 cells, beta-arrestin complementation, luminescence. AID 2521, 2010. actives 0.32% (n = 330,000). inhibition, % at 20 µM;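 active = inhibition above about 40% at 20 µM, limit read from the data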;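 note: cells challenged with 10 nM apelin-13 agonist together with compound; plate controls were apelin-13 plus DMSO wells for no effect and DMSO wells lacking apelin-13 for full effect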
# APJ ag conf – agonists of human apelin receptor APJ, confirmation, cell-based, single concentration, CHO-K1, beta-arrestin, luminescence. AID 2764, 2010. CHO-K1 APJ PathHunter beta-arrestin. activation, % at 20 µM. shares compounds with APJ ag. actives 10% (n = 310);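 active = activation above 40%, taking the highest of four retests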;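 note: plate controls were DMSO wells for no effect and apelin-13 at 10 nM for full effect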
# Starred values were filed as active, the others as inactive; x = no result given. This is a sample that favours compounds with a hit; in the whole collection about 1.5% have one here.
SMILES,CXCR6 block,APJ ag,CCR6 antag,EBI2 antag,APJ antagonist,others
Cc1ccc(NC(=O)CSc2nnnn2C2CCCC2)cc1S(=O)(=O)N1CCOCC1,-12,0,4,5,0,
COc1ccc(C(=O)/C=C/C(=O)N(CC(=O)NCCC(C)C)Cc2cccs2)c(O)c1,21,x,85*,11,x,
CC1CCN(S(=O)(=O)c2ccc3nc(N4CCN(c5ccccc5)CC4)ccc3c2)CC1,x,53*,-12,x,-2,APJ ag conf=11
CC(C)(C)c1cc(C(c2cccnc2)N2CCN(CCO)CC2)cc(C(C)(C)C)c1O (stereo not given),27,4,62*,3,23,
C/C(=N/Nc1ccc(C(=O)c2c(C)cc3ccccn23)cc1[N+](=O)[O-])c1ccc(O)cc1,37*,x,47,19,x,
O=C(O/N=C1\C(=O)N(c2ccccc2)c2ccccc21)C1CC1,-2,-3,1,-4,5,
Cc1cc(Br)ccc1-n1[nH]c(C)c(C=Nc2cccc3nsnc23)c1=O,33,-4,52*,15,-22,
NS(=O)(=O)c1ccc(NC2=CC(c3ccc([N+](=O)[O-])cc3)N(c3ccc(S(N)(=O)=O)cc3)C2=O)cc1 (stereo not given),60*,-1,50*,-8,32,
Cc1cccc(N(C(=O)c2snc(C(N)=O)c2N)C(C(=O)NC2CCCC2)c2ccncc2)c1 (stereo not given),6,0,8,2,22,
CCOc1cc2[nH]c(=S)n(CCN3CCCCC3CC)c(=O)c2cc1OCC (stereo not given),3,78*,3,22,4,APJ ag conf=39
O=C(NC(=S)Nc1ccccc1Cl)c1cncc(Br)c1,34,-4,52*,-4,17,
COc1ccccc1C/C(N)=N/OC(=O)c1cccc([N+](=O)[O-])c1,-11,11*,-17,-7,-95,APJ ag conf=37
O=c1ccc2c(-c3ccccc3)c3ccc(O)cc3oc-2c1,-1,0,11,3,0,
CCOc1cc2[nH]c(=S)n(CCCN3CCOCC3)c(=O)c2cc1OCC,-1,17*,-1,8,1,APJ ag conf=24
COc1ccc([C@H]2N[C@]3(CCCN(CC4CCCCC4)C3=O)[C@H]3C(=O)N(Cc4ccccc4)C(=O)[C@@H]23)cc1,5,x,x,2,x,
COc1cc2c(cc1OC)C(c1ccc(-c3cc(Cl)ccc3Cl)o1)=NCC2,-1,-1,0,62*,11,
Cc1ccc(-c2csc(NC(=O)C3=COCCO3)n2)cc1,0,-1,-8,0,16,
O=[N+]([O-])c1cc(-c2nc3nc4ccccc4nc3n2CCc2ccccc2)cc([N+](=O)[O-])c1,-6,17*,13,-6,-49,APJ ag conf=10
CC1=C/C(=N\OS(=O)(=O)c2ccccc2)C(C)=CC1=O,24,109*,43,-4,-10,APJ ag conf=86*
O=C(c1cnn2c(C(F)(F)F)cc(-c3cccs3)nc12)N1CCN(Cc2ccccc2)CC1,-3,30*,4,-2,-4,APJ ag conf=8
Cc1csc2nc(COC(=O)c3ccc(Cl)c([N+](=O)[O-])c3)cc(=O)n12,24,30*,19,9,-3,APJ ag conf=10
O=C(/C=C/c1ccc(NC(=O)c2ccccc2-c2ccccc2C(=O)O)cc1)c1ccccc1,-1,-2,5,3,-13,
Cc1ccc([C@H]2C[C@@H](O)[C@H](n3cc(C4CC4)nn3)CN2C(=O)C2CCCCC2)cc1,4,x,x,0,x,
COc1ccc(COC(=O)C2=C(C)NC(=O)NC2c2ccc(F)cc2)cc1 (stereo not given),2,23*,-20,-8,-7,APJ ag conf=12
Cc1ccc(/C=N/NC(=O)CSc2nnc(-c3ccccc3)n2-c2ccc(Cl)cc2)o1,-11,14*,-20,-17,-85,APJ ag conf=43*
SMILES,CXCR6 block,APJ ag,CCR6 antag,EBI2 antag,APJ antagonist,others
Cc1ccc(S(=O)(=O)N2CCN(CCc3ccccc3)CC2)c(C)c1,5,-1,-9,11,6,
COc1ccc(NC(=S)NC(NC(=O)c2ccccc2Cl)C(Cl)(Cl)Cl)c([N+](=O)[O-])c1 (stereo not given),34,0,56*,10,22,
COc1ccc(-c2nc(-c3ccc4c(c3)OCO4)[nH]c2-c2ccc(OC)cc2)cc1,4,2,17,48*,17,
COc1ccc(C(=O)NCC(c2ccco2)N2CCOCC2)cc1 (stereo not given),5,x,x,-7,x,
O=C(CCc1ccccc1)NNC(=S)NC(=O)c1ccccc1,26,-3,69*,-3,24,
Cc1cc(NCc2ccccn2)n2ncc(-c3ccc(Cl)cc3)c2n1,17,5,21,12,13,
CCN(CC)C(=O)c1ccc(-c2ccccc2)cc1,-3,-3,5,12,-8,
COC(=O)CCCn1cc(CN2CC(N3CCN(Cc4ccccc4F)CC3)CS2(=O)=O)nn1 (stereo not given),-5,x,x,-4,x,
Cc1ccc(NC2=C/C(=N/S(=O)(=O)c3cccs3)c3ccccc3C2=O)cc1,33,1,59*,32,27,
COc1cc(-c2cc(=O)c3c(O)c(OC)c(OC)c(O)c3o2)ccc1O,-17,28*,1,-4,-146,APJ ag conf=4
CCOC1=C2[C@H](c3ccccc3)N(S(=O)(=O)c3ccc(C)cc3)C(C(C)(C)C)[C@H]2C(C#N)(C#N)C(C#N)(C#N)C1 (stereo not given in full),-12,x,x,25,x,
N#C/C(=C\c1ccc([N+](=O)[O-])o1)c1nc2ccccc2[nH]1,x,42*,3,x,-15,APJ ag conf=6
C=C[C@H]1CN2CC[C@H]1C[C@H]2[C@H](O)c1ccnc2ccc(OC)cc12,1,0,-2,14,8,
CCN(CC(=O)NCc1ccc(F)cc1)C(=O)Cc1ccc(OC)cc1,-2,-2,-5,3,-5,
CCS(=O)(=O)c1ccc(OC)c(N=Nc2ccc(O)c3ncccc23)c1,4,-8,10,-3,22,
NC(=O)c1ncn([C@@H]2O[C@H](CNCc3cc(Cl)ccc3OCc3ccc(Cl)cc3)[C@@H](O)[C@H]2O)n1,4,x,2,2,x,
CC(C)CN(Cc1cc(=O)oc2cc(-c3ccccc3)c(O)cc12)CC(C)C,-11,19*,-24,-40,-33,APJ ag conf=23
CCc1nc2c(OCc3c(C)noc3C)cccn2c1N(C=O)Cc1ccccc1,-8,x,x,-2,x,
Cc1ccc2[nH]c(C(=O)N3CCCC(Nc4ccc(F)cc4)C3)cc2c1 (stereo not given),-8,-3,7,24,-5,
CCCCn1c(OC(=S)N(CC)CC)cc(C)nc1=S,-5,x,x,-2,x,
CCCCCCc1nc2nc(Cl)c(Cl)nc2[nH]1,0,x,x,-11,x,
N#Cc1cc2cc3ccccc3nc2n2c(=O)c3ccccc3nc12,-18,15*,7,-15,-31,APJ ag conf=3
CN(Cc1ccc(Cl)cc1)C(=O)c1[nH]c(C(F)(F)F)nc1-c1ccccc1,-4,x,x,-2,x,
